Test results published in ChEMBL document CHEMBL1123418, “N-imidazolylchroman-4-ones, N-imidazolyl-1-tetralones, and their alcohols as hypolipemic agents raising high-density lipoproteins” (1986).
Values joined by “and” are separate entries in the source; they are usually repeats but may differ in a detail not shown here. Equal entries are not always repeated.

How the values were obtained:
[1] = test system: Rattus norvegicus; experiment: Percent change in total cholesterol concentration in serum from hypercholesterolemic rats at dose 40 mg/kg (po); type: functional
[2] = test system: Rattus norvegicus; experiment: Percent increase in liver weight in rats when administered perorally; type: functional
[3] = test system: Rattus norvegicus; experiment: Percent change in high density lipoproteins cholesterol concentration in serum from hypercholesterolemic rats at dose 40 mg/kg (po); type: functional
Procedure, shortened: (§1)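 Rats were fed 1.5% cholesterol/0.5% cholic acid diet for 7 days, with compounds given by gavage over the last 4 days as a 0.5% Methocel suspension (0.5 mL/100 g). Rats were fasted overnight, killed on day 8 and bled under light CO₂ anesthesia. HDL was isolated by heparin-MnCl₂ precipitation (8000 rpm, 15 min, 4 °C). Total and HDL cholesterol were measured enzymatically-colorimetrically; % change vs control.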

[4] = Percent change in high density lipoprotein cholesterol
[5] = test system: Rattus norvegicus; experiment: Percent increase in liver weight in rats when a 50 mg/Kg dose was administered; type: functional
[6] = test system: Rattus norvegicus; experiment: Percent change in total cholesterol concentration in serum from normocholesterolemic rats at dose 200 mg/kg (po)
[7] = test system: Rattus norvegicus; experiment: Percent change in triglyceride concentration in serum from normocholesterolemic rats at dose 200 mg/kg (po)
[8] = test system: Rattus norvegicus; experiment: Percent change in low density lipoproteins cholesterol concentration in serum from normocholesterolemic rats at dose 200 mg/kg (po)
[9] = test system: Rattus norvegicus; experiment: Percent change in high density lipoproteins cholesterol concentration in serum from normocholesterolemic rats at dose 200 mg/kg (po)
[10] = species: Rattus norvegicus; experiment: Compound was tested in vitro for inhibition of Cholesterol biosynthesis in rat liver slices, % inhibition of [14C]acetate incorporation in neutral lipids at 5 e10-5 concentration; type: functional
Procedure, shortened: (§2)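 Liver slices (250 mg) from fed male rats were incubated in Krebs-Ringer bicarbonate, pH 7.4, with 4 mM [2-¹⁴C]acetate under 95% O₂-5% CO₂. Compounds were tested at a final 2 × 10⁻⁴ M, or 5 × 10⁻⁵ M for one compound. ¹⁴C incorporation into cholesterol and into petroleum-ether-soluble nonsaponifiable neutral lipids gave % inhibition; mean of four determinations.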

[11] = test system: Rattus norvegicus; experiment: Compound was tested for Enzyme induction effect in male rats treated for 5 days at dose 50 mg/kg concentration of cytochrome […]( mmol/mg) in protein; type: functional
Procedure, shortened: (§3)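 Male OFA-ICO SD rats were dosed orally for 5 days, with test compounds at 50 mg/kg/day and sodium phenobarbital at 75 mg/kg/day. Liver was homogenized in 1.15% KCl-0.01 M phosphate, pH 7.5. Microsomes were spun from the 9000g supernatant at 105000g and assayed for protein, cytochrome P-450, aniline p-hydroxylation (µmol p-aminophenol/20 min) and aminopyrine N-demethylation (µmol HCHO/5 min). Liver/body weight was also recorded. Mean ± SEM of four rats; Dunnett's test.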

[12] = test system: Rattus norvegicus; experiment: Percent change in high density lipoproteins cholesterol concentration in serum from hypercholesterolemic rats at dose 50 mg/kg (po); type: functional; procedure, shortened: as §1
[13] = test system: Rattus norvegicus; experiment: Compound was tested for Enzyme induction effect in male rats treated for 5 days at dose 50 mg/kg aminopyrine N-demethylase activity(per g) of liver; type: functional; procedure, shortened: as §3
[14] = species: Rattus norvegicus; experiment: Compound was tested in vitro for inhibition of Cholesterol biosynthesis in rat liver slices, % inhibition of [14C]acetate incorporation in cholesterol at 5 e10-5 concentration; type: functional; procedure, shortened: as §2
[15] = test system: Rattus norvegicus; experiment: Compound was tested for Enzyme induction effect in male rats treated for 5 days at dose 50 mg/kg aniline p-hydroxylase activity(per g) of liver; type: functional; procedure, shortened: as §3
[16] = Compound was tested for Enzyme induction effect in male rats treated for 5 days at dose 50 mg/kg ratio of % liver weight to % body weight; type: functional; procedure, shortened: as §3
[17] = test system: Rattus norvegicus; experiment: Compound was tested for Enzyme induction effect in male rats treated for 5 days at dose 50 mg/kg concentration of microsomal proteins(mg/g) in liver; type: functional, organism-based; design: dose 50 mg/kg; procedure, shortened: as §3
[18] = test system: Rattus norvegicus; experiment: Percent change in total cholesterol concentration in serum from hypercholesterolemic rats at dose 50 mg/kg (po); type: functional
[19] = test system: Rattus norvegicus; experiment: Compound was tested for Enzyme induction effect in male rats treated for 5 days at dose 75 mg/kg aminopyrine N-demethylase activity(per g) of liver; type: functional; conditions: dose 50 mg/kg; in the assay text read “50 mg/kg” for “75 mg/kg”; procedure, shortened: as §3
[20] = test system: Rattus norvegicus; experiment: Compound was tested for Enzyme induction effect in male rats treated for 5 days at dose 50 mg/kg concentration of microsomal proteins(mg/g) in liver
[21] = test system: Rattus norvegicus; experiment: Compound was tested for Hepatic peroxisomal proliferation effect in male rats treated for 7 days at dose 50 mg/kg concentration of hepatic proteins(mg/g) in liver; type: functional, organism-based; design: dose 50 mg/kg
[22] = test system: Rattus norvegicus; experiment: Compound was tested for Hepatic peroxisomal proliferation effect in male rats treated for 7 days at dose 50 mg/kg protein; type: functional
[23] = test system: Rattus norvegicus; experiment: Compound was tested for Hepatic peroxisomal proliferation effect in male rats treated for 7 days at dose 50 mg/kg carnitine acetyl transferase activity(per mg) of protein; type: functional
Procedure, shortened: (§4)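 Male OFA-ICO SD rats received oral doses of 50 mg/kg/day for 1 week. Liver was homogenized in 0.25 M sucrose-0.01 M phosphate-0.1% ethanol, pH 7, then diluted in incubation buffer with 0.1% Triton X-100 and centrifuged. Supernatants were assayed for catalase (K, sec⁻¹), carnitine acetyltransferase (nmol CoASH/min) and cyanide-insensitive palmitoyl-CoA oxidation (nmol NAD⁺ reduced/min). Mean ± SEM of three rats; Dunnett's test.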

[24] = test system: Rattus norvegicus; experiment: Compound was tested for Hepatic peroxisomal proliferation effect in male rats treated for 7 days at dose 50 mg/kg palmitoyl-CoA oxidation activity(per mg) of protein; type: functional; procedure, shortened: as §4
[25] = test system: Rattus norvegicus; experiment: Compound was tested for Enzyme induction effect in male rats treated for 5 days at dose 75 mg/kg concentration of cytochrome […]( mmol/mg) in protein; type: functional; conditions: dose 50 mg/kg; in the assay text read “50 mg/kg” for “75 mg/kg”; procedure, shortened: as §3
[26] = Compound was tested for Hepatic peroxisomal proliferation effect in male rats treated for 7 days at dose 50 mg/kg ratio of % liver weight to % body weight; type: functional
[27] = Compound was tested for Enzyme induction effect in male rats treated for 5 days at dose 75 mg/kg ratio of % liver weight to % body weight; type: functional; conditions: dose 50 mg/kg; in the assay text read “50 mg/kg” for “75 mg/kg”; procedure, shortened: as §3
[28] = test system: Rattus norvegicus; experiment: Percent change in low density lipoproteins cholesterol concentration in serum from normocholesterolemic rats at dose 50 mg/kg (po)
[29] = test system: Rattus norvegicus; experiment: Compound was tested for Enzyme induction effect in male rats treated for 5 days at dose 75 mg/kg aniline p-hydroxylase activity(per g) of liver; type: functional; conditions: dose 50 mg/kg; in the assay text read “50 mg/kg” for “75 mg/kg”; procedure, shortened: as §3
[30] = test system: Rattus norvegicus; experiment: Percent change in triglyceride concentration in serum from normocholesterolemic rats at dose 50 mg/kg (po)
[31] = test system: Rattus norvegicus; experiment: Percent change in high density lipoproteins cholesterol concentration in serum from hypercholesterolemic rats at dose 42.5 mg/kg (po); type: functional; procedure, shortened: as §1
[32] = test system: Rattus norvegicus; experiment: Percent change in total cholesterol concentration in serum from hypercholesterolemic rats at dose 42.5 mg/kg (po); type: functional
[33] = test system: Rattus norvegicus; experiment: Percent change in high density lipoproteins cholesterol concentration in serum from hypercholesterolemic rats at dose 21 mg/kg (po); type: functional; procedure, shortened: as §1
[34] = test system: Rattus norvegicus; experiment: Percent change in total cholesterol concentration in serum from hypercholesterolemic rats at dose 21 mg/kg (po); type: functional; procedure, shortened: as §1
[35] = test system: Rattus norvegicus; experiment: Percent change in high density lipoproteins cholesterol concentration in serum from hypercholesterolemic rats at dose 10 mg/kg (po); type: functional; procedure, shortened: as §1
[36] = test system: Rattus norvegicus; experiment: Percent change in total cholesterol concentration in serum from hypercholesterolemic rats at dose 10 mg/kg (po); type: functional; procedure, shortened: as §1
[37] = test system: Rattus norvegicus; experiment: Percent change in triglyceride concentration in serum from normocholesterolemic rats at dose 100 mg/kg (po)
[38] = test system: Rattus norvegicus; experiment: Percent change in high density lipoproteins cholesterol concentration in serum from normocholesterolemic rats at dose 100 mg/kg (po)
[39] = test system: Rattus norvegicus; experiment: Percent change in low density lipoproteins cholesterol concentration in serum from normocholesterolemic rats at dose 100 mg/kg (po)
[40] = test system: Rattus norvegicus; experiment: Percent change in total cholesterol concentration in serum from normocholesterolemic rats at dose 100 mg/kg (po)
[41] = species: Rattus norvegicus; experiment: Compound was tested in vitro for inhibition of Cholesterol biosynthesis in rat liver slices, % inhibition of [14C]acetate incorporation in neutral lipids; type: functional; procedure, shortened: as §2
[42] = species: Rattus norvegicus; experiment: Compound was tested in vitro for inhibition of Cholesterol biosynthesis in rat liver slices, % inhibition of [14C]acetate incorporation in cholesterol; type: functional; procedure, shortened: as §2
[43] = test system: Rattus norvegicus; experiment: Percent change in total cholesterol concentration in serum from hypercholesterolemic rats at dose 30 mg/kg (po); type: functional; procedure, shortened: as §1
[44] = test system: Rattus norvegicus; experiment: Percent change in high density lipoproteins cholesterol concentration in serum from hypercholesterolemic rats at dose 30 mg/kg (po); type: functional; procedure, shortened: as §1

## O=C(O)c1cccc2c1C(=O)C(n1ccnc1)CC2 (stereo not given)
[1]
  Change: -19%
[2]
  Change: -4%
[3]
  Change: -9%

## CCOC(=O)C(C)(C)Oc1ccc(Cl)cc1 [CLOFIBRATE]
[4]
  Percent change in HDL cholesterol: 13
[5]
  Change: 25%
[6]
  Change: -35%
[7]
  Change: -52%
[8]
  Change: -40%
[9]
  Change: -32%

## O=C1c2ccc(O)c(Br)c2CCC1n1ccnc1 (stereo not given)
[10]
  Inhibition: 0%
[11]
  Activity: 0.98
[12]
  Change: 109%
[13]
  Activity: 1.69
[14]
  Inhibition: 0%
[15]
  Activity: 0.67
[16]
  Ratio: 3.24%
[17]
  Concentration: 28
[18]
  Change: -44%
[2]
  Change: 13%

## Cc1cccc(Nc2cc(Cl)nc(SCC(=O)NCCO)n2)c1C [PIRINIXIL]
[19]
  Activity: 0.69
[4]
  Percent change in HDL cholesterol: -9
[20]
  Concentration: 25
[5]
  Change: 42%
[21]
  Concentration: 237
[22]
  Activity: 58.8
[23]
  Activity: 69.8
[24]
  Activity: 16.2
[25]
  Activity: 0.82
[26]
  Ratio: 5.31%
[27]
  Ratio: 4.99%
[28]
  Change: -19%
[29]
  Activity: 0.64
[18]; 50 mg/kg
  Change: -43% and -23%
[2]
  Change: 54%
[30]
  Change: -48%

## CC1Oc2ccc(C(=O)O)cc2C(=O)C1n1ccnc1 (stereo not given)
[31]
  Change: -18%
[32]
  Change: -12%
[2]
  Change: 3%

## CC1Oc2cc(O)c(Br)cc2C(=O)C1n1ccnc1 (stereo not given)
[33]
  Change: 2%
[34]
  Change: -10%
[2]
  Change: 1%

## COc1ccc2c(c1)CCC(n1ccnc1)C2=O (stereo not given)
[35]
  Change: 34%
[2]
  Change: 0%
[36]
  Change: -37%

## CC(C)OC(=O)C(C)(C)Oc1ccc(C(=O)c2ccc(Cl)cc2)cc1 [FENOFIBRATE]
[4]
  Percent change in HDL cholesterol: 7
[5]
  Change: 38%
[37]
  Change: -50%
[38]
  Change: -27%
[39]
  Change: -31%
[40]
  Change: -28%

## CCCCCCCCCCCCn1ccnc1
[41]
  Inhibition: 14%
[42]
  Inhibition: 66%

## O=C1c2ccc(Br)cc2CCC1n1ccnc1 (stereo not given)
[43]
  Change: -84%
[2]
  Change: 31%
[44]
  Change: 228%
